STAT1 inh – inhibitors of IFN-gamma induced STAT1 signaling; 0.35% of 200,000 active; AID 920; inhibition, % at 5.5 µM; NIH 3T3 STAT1-luciferase reporter, luminescence;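 active means inhibition above a set limit, the mean inhibition across all tested compounds plus 3 SD, cut at about 34% in these data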
APP 5'UTR act – activates APP 5'UTR luciferase reporter; AID 1276; SH-SY5Y APP 5'UTR luciferase reporter, luminescence; zero percent = DMSO vehicle wells; activation, % at 2 µM; 1% of 190,000 active;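 active means activation above a set limit, based on mean plus 3 SD of controls, cut at about 140% in these data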
STAT3 activator – increases IL-6 driven STAT3 reporter signal; U3A cells, IL-6 STAT3-luciferase reporter, luminescence; 100% = signal with IL-6 EC80 alone; activation (% of control), % at 5.6 µM; 0.91% of 190,000 active; AID 871;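 active means activation above the screen-wide mean of compound activation plus 3 SD, cut at about 130% in these data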
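Test system: Human STAT1-deficient U3A cells with stable STAT3-luciferase reporter | Also added: Interleukin-6, 33 ng/mL | Timing: Compound pre-incubation 1 h before IL-6, then 6 h stimulation at 37 °C | Technique: Luciferase reporter luminescence | Read-out: Percent of IL-6-only median luminescence | Benchmarks: IL-6-only wells as 100% reference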
STAT3 inh-1 – inhibitors of IL-6 induced STAT3 signaling; U3A cells, IL-6 STAT3-luciferase reporter, luminescence; host cell line lacks STAT1; inhibition, % at 5.5 µM; 0.89% of 190,000 active; AID 862;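 active means inhibition above the mean inhibition across all screened compounds plus 3 SD, cut at about 44% in these data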
NF-kB expr up – raises NF-kB expression in human neuronal cells | NF-kB reporter expression; stronger effect = higher value | fold change at 12.5 µM | 1.6% of 190,000 active | AID 1239; in the data active means fold change above about 3.3
STAT1 activator – activators of IFN-gamma induced STAT1 signaling. 2.6% of 200,000 active. NIH 3T3 STAT1-luciferase reporter, luminescence; 100% = IFN-gamma alone, no compound. activation (% of control), % at 5.5 µM;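 active means activation above the screen-wide mean activation plus 3 SD, cut at about 130% in these data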
STAT3 inh-2 – confirmation of STAT3 signaling inhibitors; shares compounds with STAT3 inh-1; U3A cells, IL-6 STAT3 luciferase reporter, luminescence; cell line lacks STAT1; inhibition, % at 5.7 µM; 45% of 1,200 active;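 active means inhibition above the hit cutoff computed for the primary STAT3 screen, cut at about 44% in these data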
NFkB inh STAT3ct – counter-screen for STAT3 inhibitors: NF-kappaB inhibition; shares compounds with STAT3 inh-1; HEK293T NF-kB luciferase reporter, TNF-alpha induced; inhibition, % at 5.7 µM; 36% of 1,200 active;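 active means inhibition above the mean of solvent-only control wells plus 3 SD, cutoff set per campaign, cut at about 13% in these data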
STAT1 inh 2 – inhibits STAT1, counter-screen to STAT3 inhibitors. NIH 3T3 STAT1-luciferase reporter, IFN-gamma induced, luminescence. 27% of 1,200 active. inhibition, % at 5.7 µM. AID 1317. shares compounds with STAT3 inh-1;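 active means inhibition above the mean plus 3 SD of solvent-only control wells, limit set per screening run, cut at about 16% in these data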
Numbers stand for hits; - = inactive; . = not tested or not shown. An excerpt weighted towards active compounds, which were near 4.9% of everything screened.

SMILES	STAT1 inh	APP 5'UTR act	STAT3 activator	STAT3 inh-1	NF-kB expr up	STAT1 activator	STAT3 inh-2	NFkB inh STAT3ct	STAT1 inh 2
CCCCCNCC(=O)Nc1cccc(C(=O)Nc2cccc(C(F)(F)F)c2)c1	-	-	-	-	-	-	.	.	.
COc1cccc(C(=O)/C=C/Nc2ccc(S(=O)(=O)Nc3cccc(C(C)=O)c3)cc2)c1	-	-	-	-	-	-	.	.	.
Cc1ccc(C(=O)/C=C/Nc2ccc3c(c2)OCO3)cc1	-	-	-	56	6	132	-	-	-
CC(C)Oc1ccc(C(=O)NC2=NCCS2)cc1	-	154	-	62	8.3	-	-	-	-
COc1ccc(CCNc2ccc(N3C(=O)CC(C)C3=O)cc2[N+](=O)[O-])cc1OC (centres undefined)	-	-	-	70	-	-	58	17	-
Cn1nccc1C(=O)Nc1ccc2c(c1)OCCO2	-	-	-	-	-	-	.	.	.
CCOc1ccc(NC(=O)CCC(=O)NNC(=O)Nc2cccc(Cl)c2)cc1	-	-	-	-	-	-	.	.	.
O=C(/C=C/Nc1ccc(F)cc1)c1cccs1	-	160	-	51	.	-	-	-	-
Cc1cc(C(=O)CN2C(=O)c3ccccc3S2(=O)=O)c(C)n1-c1ccccc1	-	-	-	59	-	-	78	16	58
O=C(COC(=O)c1n[nH]c2ccccc12)Nc1ccc(S(=O)(=O)N2CCCC2)cc1	-	-	-	71	-	-	51	-	-
Cc1nn2cc(-c3ccccc3)nc2s1	-	-	-	52.2	5.4	144.2	-	-	-
Cn1c2ccccc2n2c(=O)c(=O)n(CC(=O)N3CCCc4ccccc43)nc12	-	-	-	-	-	-	.	.	.
O=C(Nc1ccc(F)c(F)c1)c1ccc(F)c(S(=O)(=O)N2CCOCC2)c1	-	-	-	46	-	-	-	-	-
Cc1cccc(C(=O)NCC(=O)OCC(=O)c2cc(C)n(CC3CCCO3)c2C)c1 (centres undefined)	-	-	-	-	-	-	.	.	.
COc1cc(NC(=O)Cc2nn(C)c(=O)c3ccccc23)cc(OC)c1	-	-	-	47.7	-	-	-	-	17.4
c1ccc(OCCN2CCN(Cc3nc(-c4ccc5c(c4)OCO5)no3)CC2)cc1	-	-	-	-	-	-	.	.	.
COc1ccc(OCC(=O)Nc2ccc(NC(=O)c3cccs3)c(OC)c2)cc1	-	-	-	-	-	-	.	.	.
CCCS(=O)(=O)N1CCN(c2cc3c(cc2[N+](=O)[O-])n(C)c(=O)n3C)CC1	-	-	-	-	-	-	.	.	.
Cc1cccc(NC(=S)NC(=O)c2ccco2)n1	-	-	-	-	-	-	.	.	.
O=C(Cc1csc(Nc2nc(=S)[nH]c3ccccc23)n1)NCc1ccccc1Cl	-	-	-	-	-	-	.	.	.
O=C(Nc1ccccc1)c1ccc(OC(=O)c2cc3ccccc3o2)cc1	-	-	-	-	-	-	.	.	.
CCN(CC)S(=O)(=O)c1ccc(C(=O)Nc2ccc(Cc3ccncc3)cc2)cc1	-	-	-	64	-	-	61	16	16
CN(C)C(=S)c1ccc2ccccc2n1	-	-	-	-	-	-	.	.	.
COc1ccc(/C=C2/SC(=S)N(CCC(=O)O)C2=O)cc1	-	-	-	57	-	-	57	32	-
Cc1ccc(Cn2ncc3c(N4CCN(c5ccc(C)cc5)CC4)ncnc32)cc1	-	-	-	69	-	-	63	20	-
SMILES	STAT1 inh	APP 5'UTR act	STAT3 activator	STAT3 inh-1	NF-kB expr up	STAT1 activator	STAT3 inh-2	NFkB inh STAT3ct	STAT1 inh 2
NC(=S)N/N=C/c1coc2ccc(Cl)cc2c1=O	-	-	-	-	-	-	.	.	.
N#Cc1c(NC(=O)c2ccccc2)sc2c1CCCCC2	-	198.2	-	52.5	3.8	136.2	-	-	-
CCCNc1nc(N)nc(-c2cc(Cl)ccc2OC)n1	-	-	-	-	-	-	.	.	.
CCC(C)(C)c1ccc(OCCCC[n+]2cccc(C)c2)c(C(C)(C)CC)c1	-	-	-	67	-	-	50	-	-
COC(=O)c1nn2c(C(F)(F)F)cc(-c3ccc(Br)o3)nc2c1Br	-	-	-	-	.	-	.	.	.
Cc1nn(C)c(Cl)c1NC(=O)OCc1ccc(Cl)cc1Cl	-	-	-	51	-	-	-	-	-
O=C(Nc1nnc(-c2ccco2)s1)c1ccccc1	-	161.2	-	47.4	4.17	-	-	-	-
CCCCC[n+]1cccc2c3ccccc3ccc21	-	-	-	73	-	-	66	21	24
O=C(Nc1ccc(Br)cc1)c1ccc(F)c(S(=O)(=O)NCc2cccs2)c1	-	-	-	57	-	-	69	17	16
O=C(NCCC1=CCCCC1)c1ccc(Cl)cc1	-	228	-	47	5.5	-	-	-	-
O=C(Nc1sc2c(c1C(=O)O)CCCCC2)c1ccccc1	-	-	-	-	-	-	.	.	.
O=C(Nc1cccc(Cl)c1)c1ccc2c(c1)SC1=NS(=O)(=O)CCN12	-	-	-	-	-	-	.	.	.
Cc1ccc2nc(-c3cccc(N)c3)[nH]c2c1	-	-	-	66	4.8	-	-	-	-
COc1ccc(C(=O)CSc2nnc(Cn3cnc4ccccc43)o2)cc1	-	-	-	73	-	-	49	14	-
Cc1ccc(-n2c(-c3ccccc3)c[n+]3c2CCC3)cc1	-	-	-	62	-	-	50	-	23
CCOc1ccccc1NC(=O)COC(=O)CSc1ccc(Cl)cc1	-	-	-	-	-	-	.	.	.
COc1cc(OC)cc(-c2cc(NC(C)=O)n[nH]2)c1	-	-	-	-	-	-	.	.	.
O=C(NCc1cccnc1)c1ccc(-c2cc3ccccc3oc2=O)cc1	-	-	-	46	-	-	-	-	-
COc1cccc(NC(=O)Nc2nccc(C)n2)c1	-	-	-	70.7	4.1	-	-	-	-
O=C(NCCOc1ccccc1)c1ccc2c(c1)OCO2	-	-	-	76	-	-	-	26	-
COCC(C)NC(=O)c1noc2c1CCc1cc(OC)ccc1-2 (centres undefined)	-	-	-	-	-	-	.	.	.
CN(C)/C=N/C(=S)Nc1ccc(Cl)cc1	-	-	-	-	-	-	.	.	.
COc1ccc(Nc2oc(COc3ccc(Cl)cc3)nc2C#N)cc1	-	-	-	47	-	-	-	-	-

Compound activity as filed in PubChem.
